Laboratory results from ChEMBL document CHEMBL1159047, “Synthesis and biological evaluation of antitumour-active betulin derivatives” (Bioorg Med Chem, 2010).
Activity calls are given as the source filed them. No cut-off for these calls is given here.

Assays:
[1] = Cytotoxicity against human 518A2 cells after 96 hrs by SRB assay; format: functional, cell-based; details: 518A2, 96 h
In short: (§1)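 Monolayer cells grown in RPMI 1640 with 10% heat-inactivated FBS and penicillin/streptomycin at 37 °C, 5% CO2. Cells were seeded and, after 24 h, exposed to serial dilutions (0–30 µM; DMSO or DMF ≤0.5% final) for 96 h. They were then fixed with 10% TCA at 4 °C, stained with 0.4% SRB and dissolved in 10 mM Tris, with absorbance read at 570 nm. IC50 comes from semi-log dose–response curves of survival versus untreated controls, from ≥3 independent experiments.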

[2] = system: A-431; experiment: Cytotoxicity against human A431 cells after 96 hrs by SRB assay; format: functional, cell-based; details: A-431, 96 h; in short: as §1
[3] = Cytotoxicity against human A253 cells after 96 hrs by SRB assay; format: functional, cell-based; details: A253, 96 h; in short: as §1
[4] = system: A2780; experiment: Cytotoxicity against human A2780 cells after 96 hrs by SRB assay; format: functional, cell-based; details: A2780, 96 h; in short: as §1
[5] = system: HCT-8; experiment: Cytotoxicity against human HCT8 cells after 96 hrs by SRB assay; format: functional, cell-based; details: HCT-8, 96 h; in short: as §1
[6] = system: HCT-116; experiment: Cytotoxicity against human HCT116 cells after 96 hrs by SRB assay; format: functional, cell-based; details: HCT-116, 96 h; in short: as §1
[7] = system: HT-29; experiment: Cytotoxicity against human HT-29 cells after 96 hrs by SRB assay; format: functional, cell-based; details: HT-29, 96 h; in short: as §1
[8] = system: SW480; experiment: Cytotoxicity against human SW480 cells after 96 hrs by SRB assay; format: functional, cell-based; details: SW480, 96 h; in short: as §1
[9] = system: 8505C; experiment: Cytotoxicity against human 8505C cells after 96 hrs by SRB assay; format: functional, cell-based; in short: as §1
[10] = system: MCF7; experiment: Cytotoxicity against human MCF7 cells after 96 hrs by SRB assay; format: functional, cell-based; details: MCF7, 96 h; in short: as §1
[11] = Cytotoxicity against human Liposarcoma cells after 96 hrs by SRB assay; format: functional, cell-based; in short: as §1
[12] = system: FaDu; experiment: Growth inhibition of human FADU cells at 30 uM after 96 hrs by SRB assay; format: functional, cell-based
In short: (§2)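 Same SRB set-up: RPMI 1640 with 10% FBS at 37 °C, 5% CO2, and a 96 h exposure starting 24 h after seeding (DMSO or DMF ≤0.5% final). Percent viable cells relative to untreated controls is read at 30 µM, the top concentration of the 0–30 µM dilution series. Cells were fixed with TCA, stained with SRB and read at 570 nm; ≥3 independent experiments.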

[13] = system: A549; experiment: Growth inhibition of human A549 cells at 30 uM after 96 hrs by SRB assay; format: functional, cell-based; in short: as §2
[14] = system: DLD-1; experiment: Growth inhibition of human DLD1 cells at 30 uM after 96 hrs by SRB assay; format: functional, cell-based; in short: as §2
[15] = system: SW-1736; experiment: Growth inhibition of human SW1736 cells at 30 uM after 96 hrs by SRB assay; format: functional, cell-based; in short: as §2
[16] = system: FaDu; experiment: Cytotoxicity against human FADU cells after 96 hrs by SRB assay; format: functional, cell-based; in short: as §1
[17] = system: A549; experiment: Cytotoxicity against human A549 cells after 96 hrs by SRB assay; format: functional, cell-based; details: A549, 96 h; in short: as §1
[18] = system: DLD-1; experiment: Cytotoxicity against human DLD1 cells after 96 hrs by SRB assay; format: functional, cell-based; details: DLD-1, 96 h; in short: as §1
[19] = system: SW-1736; experiment: Cytotoxicity against human SW1736 cells after 96 hrs by SRB assay; format: functional, cell-based; details: SW-1736, 96 h; in short: as §1
[20] = system: 518A2; experiment: Growth inhibition of human 518A2 cells at 30 uM after 96 hrs by SRB assay; format: functional, cell-based; in short: as §2
[21] = system: 8505C; experiment: Growth inhibition of human 8505C cells at 30 uM after 96 hrs by SRB assay; format: functional, cell-based; in short: as §2
[22] = organism: Homo sapiens; experiment: Growth inhibition of human Liposarcoma cells at 30 uM after 96 hrs by SRB assay; format: functional; in short: as §2
[23] = system: HT-29; experiment: Growth inhibition of human HT-29 cells at 30 uM after 96 hrs by SRB assay; format: functional, cell-based; in short: as §2

Structure (SMILES)	IC50 [1] [µM]	IC50 [2] [µM]	IC50 [3] [µM]	IC50 [4] [µM]	IC50 [5] [µM]	IC50 [6] [µM]	IC50 [7] [µM]	IC50 [8] [µM]	IC50 [9] [µM]	IC50 [10] [µM]	IC50 [11] [µM]	IC50 [16] [µM]	IC50 [17] [µM]	IC50 [18] [µM]	IC50 [19] [µM]	also measured
C=C(C)[C@@H]1CC[C@]2([C@@H]3CO3)CC[C@]3(C)[C@H](CC[C@@H]4[C@@]5(C)CC[C@H](O)C(C)(C)[C@@H]5CC[C@]43C)[C@@H]12	26.8	20.1	18.8	28.2	20.6	19.9	15.4	16.2	22.3	23.6	22.4	–	–	–	–	growth inhibition (GI) [12]: inactive; growth inhibition (GI) [13]: inactive; growth inhibition (GI) [14]: inactive; growth inhibition (GI) [15]: inactive
C=C(C)[C@@H]1CC[C@]2([C@H](O)[C@H]3C=CC(=O)O3)CC[C@]3(C)[C@H](CC[C@@H]4[C@@]5(C)CC[C@H](OC(C)=O)C(C)(C)[C@@H]5CC[C@]43C)[C@@H]12	16.5	8.9	15.7	8.8	14.7	8.5	29.9	12.8	17	12.5	15.9	12.3	17	16.3	14.7	–
C=C(C)[C@@H]1CC[C@]2([C@@H]3O[C@H]3C(=O)N(CC)CC)CC[C@]3(C)[C@H](CC[C@@H]4[C@@]5(C)CC[C@H](OC(C)=O)C(C)(C)[C@@H]5CC[C@]43C)[C@@H]12	7	4.3	3.5	4.7	2.7	2.3	9.6	6	8.3	4.6	7.7	5.9	5.6	7.9	2.7	–
C=C(C)[C@@H]1CC[C@]2(C(=O)[C@H]3CCOC3=O)CC[C@]3(C)[C@H](CC[C@@H]4[C@@]5(C)CC[C@H](OC(C)=O)C(C)(C)[C@@H]5CC[C@]43C)[C@@H]12 (mixture of isomers)	9.5	7.3	7	6.4	7.8	6.2	14.8	9.6	9.2	7.7	10	5.8	5.5	9.5	6.2	–
CCOC(=O)C[C@H]1O[C@@H]2[C@@H]3[C@H]4CC[C@@H]5[C@@]6(C)CC[C@H](OC(C)=O)C(C)(C)[C@@H]6CC[C@@]5(C)[C@]4(C)CC[C@@]31CCC2(C)C	–	22.6	25.1	11.9	12	9.3	16.7	17.3	–	27.1	–	24.7	21.9	–	25.9	growth inhibition (GI) [20]: inactive; growth inhibition (GI) [14]: inactive; growth inhibition (GI) [21]: inactive; growth inhibition (GI) [22]: inactive
C=C(C)[C@@H]1CC[C@]2([C@H](O)[C@H]3CCOC3=O)CC[C@]3(C)[C@H](CC[C@@H]4[C@@]5(C)CC[C@H](OC(C)=O)C(C)(C)[C@@H]5CC[C@]43C)[C@@H]12	17.9	11.7	16.8	12.4	8.3	10.7	–	16.4	22.2	11.7	17.4	17.5	21.1	17.4	18.5	growth inhibition (GI) [23]: inactive
C=C(C)[C@@H]1CC[C@]2(C(=O)O)CC[C@]3(C)[C@H](CC[C@@H]4[C@@]5(C)CC[C@H](O)C(C)(C)[C@@H]5CC[C@]43C)[C@@H]12 [BETULINIC ACID]	–	–	–	–	–	–	–	–	–	–	9.7	–	–	–	–	–
